Source: publication PMC7323501 (Inorganic chemistry, 2019)
Like-named read-outs stand apart in the source and are kept apart here.

Tests used:
[1] = CCA assay: copper/ascorbate redox cycling, hydroxyl radical production; settings: 1 equiv (10 μM) vs copper(II) 10 μM, ascorbate 300 μM, CCA 100 μM, pH 7.4
How it was run: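 Cu(II)/ascorbate hydroxyl-radical model in PBS (pH 7.4) with Desferal (1 μM); CuSO4 in water. Addition order is buffer, CCA (100 μM), Desferal, test compound (0.5 equiv = 5 μM or 1 equiv = 10 μM), Cu(II) (10 μM), then ascorbate (300 μM). The read-out is 7-hydroxy-CCA fluorescence (λex 395 nm, λem 450 nm). Triplicate.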

[2] = DPPH radical scavenging assay; settings: 1–1500 μM, MeOH, 30 min, n = 3
How it was run: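 Test compound stocks (5 mM, MeOH) were diluted and mixed 1:1 with DPPH stock (150 μM in MeOH), giving final compound 1–1500 μM. Plates were incubated 30 min in the dark at room temperature and read at 516 nm. BHT served as reference antioxidant, and DPPH plus MeOH as the control. Each concentration was run in triplicate, with results normalised to control as % DPPH quenched.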

[3] = cited from earlier work
[4] = previously shown; cited from earlier work
Nrf2 = Nrf2 expression by Western blot in HT-22 cells; assay type: cell-based, mouse; settings: HT-22, 1 μM, 24 h
Nrf2 pathway = settings: human blood–brain barrier CMEC/D3 cells; cited from earlier work
HT-22 cells = experiment: Cytoprotection against H2O2 in HT-22 cells, WST-8 assay; assay type: cell-based, mouse; settings: then 600 μM H2O2 4 h
How it was run: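 HT-22 cells were pretreated with or without test compound (0.1–100 μM) for 24 h, then exposed to 600 μM H2O2 for 4 h. Viability was read by WST-8 reduction (2 h incubation, A450). Values are mean ± SD, n = 6, and significance was tested against the H2O2-only group.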

CCN(CC)Cc1cccc(CN(CC)CC)n1 [2,6-bis[(diethylamino)methyl]pyridine]
inhibition of CCA conversion to fluorescent hydroxy-CCA [1]: failed to give any indication of the prevention of copper redox cycling

Cc1cc(C(C)(C)C)c(O)c(C(C)(C)C)c1 [BHT, 2,6-Di-tert-butyl-4-methylphenol, reference compound]
DPPH^• radical scavenging response [2]: rapid decrease in the DPPH^• absorbance band

c1cc2nc(c1)CNCCNCCNC2 [L1]
log K1^H ([3]; I = 0.15 M NaCl, T = 298 K): 11.37
log K2^H ([3]; I = 0.15 M NaCl, T = 298 K): 8.22
log K3^H ([3]; I = 0.15 M NaCl, T = 298 K): 1.61
pI ([3]; I = 0.15 M NaCl, T = 298 K): >11.37
DPPH^• radical scavenging activity [4]: lack of radical scavenging activity

Oc1cc2nc(c1)CNCCNCCNC2 [L2]
log K1^H ([3]; I = 0.15 M NaCl, T = 298 K): 11.56
log K2^H ([3]; I = 0.15 M NaCl, T = 298 K): 9.05
log K3^H ([3]; I = 0.15 M NaCl, T = 298 K): 5.45
log K4^H ([3]; I = 0.15 M NaCl, T = 298 K): 1.68
pI ([3]; I = 0.15 M NaCl, T = 298 K): 10.31
DPPH^• radical scavenging response [2]: strong response
reactivity with ABTS (ABTS radical reactivity): little to no reactivity
expression level of Nrf2 (Nrf2): significantly increase the expression level of Nrf2
Nrf2 pathway activation (Nrf2 pathway): could activate the Nrf2 pathway
cell viability after H2O2 (HT-22 cells; HT-22, 1 μM pretreatment 24 h, mean ± SD, n = 6): 70.1 ± 9.8%
cell viability after H2O2 (HT-22 cells; HT-22, 0.1, 10 and 100 μM pretreatment 24 h): did not improve the cell viability

C1CNCCNCCNCCN1 [cyclen, reference compound]
log K1^H ([3]; I = 0.15 M NaClO4): 10.66
log K2^H ([3]; I = 0.15 M NaClO4): 9.69
log K3^H ([3]; I = 0.15 M NaClO4): 1.41
pI ([3]; I = 0.15 M NaClO4): > 10.66
